This note sets out measurements from ChEMBL document CHEMBL5500359, “Identification of a new bisindolinone arresting IGROV1 cells proliferation” (Eur J Med Chem, 2024).

Active and inactive are the calls of the source. No cut-off for these calls is given here.

A word on the GI50: it is the concentration that inhibits growth by half. Higher therefore signals lower sensitivity of the cells. The IC50 is the concentration needed to halve the response being measured. A word on the TGI: it is the concentration giving total growth inhibition.

The test system of data set [1] is Panel NCI-60 (60 carcinoma cell lines). Description: Cell growth inhibition of human Panel NCI-60 (60 carcinoma cell lines) incubated for 48 hrs by SRB assay. The data set is classed as functional. A digest of the protocol: (§1)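 NCI-60 five-concentration screen: lines seeded 5×10^3–4×10^4 cells/well depending on line; compound diluted in fresh medium at scalar concentrations 0–100 or 0–1000 μM; 48 h exposure, in situ fixation, sulforhodamine B protein staining, optical density read; GI50, TGI and LC50 per NCI procedures; panel mean = mean graph midpoint.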

The test system is the same in data set [2]. Description: Cytostatic activity against human Panel NCI-60 (60 carcinoma cell lines) incubated for 48 hrs by SRB assay. The data set is classed as functional. A digest of the protocol:
as §1
(The SRB assay estimates cell density from bound dye.)

Data set [3] can be described thus: Cytotoxicity against human HDFa cells assessed as reduction in cell viability incubated for 24 hrs by MTT assay. The data set is classed as toxicity, cell-based. A digest of the protocol:
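IGROV1 and HDFa in RPMI 1640 + 10% FCS, 2 mM glutamine, 37 °C, 5% CO2; seeded 1.5×10^4/well, after 24 h exposed 24 h to 0.010–500 μM (DMSO ≤0.1%). MTT 0.2 mg/mL in PBS 2 h at 37 °C, absorbance 570 nm; IC50 from dose-response, three independent experiments each in triplicate; SI = HDFa IC50/IGROV1 IC50.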
In general terms: Tetrazolium assays rely on reduction of a dye to a coloured formazan, in cell work by metabolically active cells.

Data set [4] in a line: Cytostatic activity against human Leukemia cancer cells incubated for 48 hrs by SRB assay. Type of data set: functional, Leukemia cell. A digest of the protocol:
as §1

The test system of data set [5] is Melanoma cell line. Description: Cell growth inhibition of human Melanoma cells incubated for 48 hrs by SRB assay. Type of data set: functional. A digest of the protocol: as §1
The subject of data set [6] is IGROV-1. Description: Downregulation of ITAG5 mRNA level in human IGROV-1 cells at 5 uM incubated for 6 hrs by RT-PCR analysis. Type of data set: functional, cell-based. In a few lines: (§2)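 IGROV1 given 5 μM versus vehicle; RNA extracted by spin column, reverse transcribed, CCND1, CDKN1A and ITAG5 transcripts quantified by qRT-PCR as fold change versus vehicle; at least triplicate, Student's t-test, p<0.05.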

Data set [7] has as its system Colon carcinoma cell. Description: Cytostatic activity against human Colon carcinoma cells incubated for 48 hrs by SRB assay. The data set is classed as functional. A digest of the protocol:
as §1

Data set [8] can be described thus: Cell growth inhibition of human Leukemia cancer cells incubated for 48 hrs by SRB assay. Type of data set: functional. A digest of the protocol: as §1
Data set [9] relates to Prostatic carcinoma cell. Description: Cell growth inhibition of human Prostate carcinoma cells incubated for 48 hrs by SRB assay. The data set is classed as functional. In a few lines:
as §1

The test system of data set [10] is IGROV-1. Description: Effect on directionality of human IGROV-1 cells at 5 uM incubated for 24 hrs. The data set is classed as functional, cell-based. In a few lines: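 Livecyte quantitative phase imaging, label-free single-cell tracking; IGROV1 seeded 4×10^3/well, treated after 24 h with 5 μM in six replicates; frames every 60 min for 2 days, 10× objective, 37 °C, 5% CO2. Each cell tracked for displacement, instantaneous velocity and directionality.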

Data set [11] concerns IGROV-1. Description: Downregulation of RAD51 level in human IGROV-1 cells at 5 uM pretreated for 24 hrs followed by UV exposure for 6 hrs by Western blot analysis. The data set is classed as functional, cell-based. The settings on record: time 30.0 hrs. In a few lines: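 IGROV1 pretreated 24 h with 5 μM, then UV-irradiated with a 7.5 W lamp for 3 min; UV alone as positive control. Cyclin D1 and RAD51 by RIPA-lysate Western blot normalized to α-tubulin; γH2AX by acid-extracted histone blot normalized to H1; percent of vehicle, mean ± SD, three experiments.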
A general note: Immunoblotting shows a protein as a band on a membrane.

For data set [12], the system named is Melanoma cell line. Description: […] against human Melanoma cells incubated for 48 hrs by SRB assay. The data set is classed as functional. The settings on record: read-out: LC50 (the source's name). In a few lines: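 NCI DTP five-concentration screen. Cells were seeded at 5 × 10³–4 × 10⁴ cells/well, depending on the line. Compounds were diluted in fresh medium and added at scalar concentrations over 0–1000 µM or 0–100 µM. After 48 h the cells were fixed in situ, stained with sulforhodamine B, and optical density was read. GI50, TGI and LC50 were derived by NCI procedures, and the panel mean is the mean graph midpoint.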

The test system of data set [13] is IGROV-1. Description: Induction of cell cycle arrest in human IGROV-1 cells assessed as increase in cell accumulation at G0/G1 phase at 5 uM incubated for 24 hrs by PI staining based flow cytometry relative to control. Type of data set: functional. A digest of the protocol:
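IGROV1 plated 2×10^4 cells/cm², after 24 h given 5 μM for 24 h; cells detached, PBS-washed, stained 30 min at room temperature in dark with 50 μg/mL propidium iodide, 10 μg/mL RNase, 0.01% Igepal, 0.1% sodium citrate; DNA content by flow cytometry, phase percentages versus untreated.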

Data set [14] deals with IGROV-1. Description: Effect on p21 mRNA level in human IGROV-1 cells at 5 uM incubated for 6 hrs by RT-PCR analysis. The data set is classed as functional, cell-based. A digest of the protocol: as §2
The subject of data set [15] is IGROV-1. Description: Downregulation of CCND1 mRNA level in human IGROV-1 cells at 5 uM incubated for 6 hrs by RT-PCR analysis. Type of data set: functional, cell-based. In a few lines:
as §2

The test system of data set [16] is IGROV-1. Description: Downregulation of CCND1 mRNA level in human IGROV-1 cells at 5 uM pretreated for 24 hrs followed by UV exposure for 6 hrs by qRT-PCR analysis. Type of data set: functional, cell-based. The settings on record: time 30.0 hrs. In a few lines: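 IGROV1 pretreated 24 h with 5 μM then UV-irradiated (7.5 W lamp, 3 min); CCND1 and RAD51 mRNA by qRT-PCR after column RNA extraction and reverse transcription, fold change versus vehicle; at least triplicate, Student's t-test.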

Data set [17] relates to Renal cancer cell line. Description: Cell growth inhibition of human Renal cancer cells incubated for 48 hrs by SRB assay. The data set is classed as functional. In a few lines: as §1
Data set [18] concerns IGROV-1. Description: Antiproliferative activity against human IGROV-1 cells assessed as doubling time at 5 uM incubated for 24 to 48 hrs (reference value: 23.9 +/- 2.4 hrs). The data set is classed as functional. Particulars: time 24-48 hrs. In a few lines: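 Quantitative phase imaging on IGROV1 seeded 4×10^3/well, 24 h later given 5 μM (six replicates; DMSO ≤0.1% final). Images hourly for 2 days at 37 °C, 5% CO2. Cell count and confluence normalized to experiment start; doubling time derived from growth.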

Data set [19] deals with Ovarian cancer cell line. Description: Cytotoxicity against human Ovarian cancer cells incubated for 48 hrs by SRB assay. The data set is classed as functional. A digest of the protocol: as §1

For the compound `CC(C)(C)c1cc(/C=C2/C(=O)Nc3cc(Cl)ccc32)c(O)c(/C=C2/C(=O)Nc3cc(Cl)ccc32)c1`, the GI50 in [1] turned out to be 3.02 µM; in data set [8], 2.45 µM; in data set [17], 2.69 µM. The GI amounted to 12.02 µM in [2]; 18.62 µM in data set [4]; 2.82 µM in data set [5]; 3.63 µM in data set [9]; 30.9 µM in [19]. The IC50 at 24 h in data set [3] came out at 21.9 µM. The outcome in data set [6], in data set [11], in data set [15] and in data set [16] was Active. This compound also displayed a TGI in data set [7] of 13.2 µM. Moreover, the outcome in data set [10] and in data set [14] was inactive. In data set [12], the CC50 came to 8.51 µM. Moreover, the Activity in [13] amounted to 13.4%. Further, the Time in [18] was determined as 113.3 h.
